Assays:
Cannabinoid receptor 2 [1] = target: T1, Cannabinoid receptor 2 (Homo sapiens, UniProt P34972); test: Antagonist activity at human CB2 receptor expressed in CHO cells co-expressing Galpha16 assessed as inhibition of EC80 CP55,940-induced calcium mobilization at 10 uM preincubated for 15 mins followed by […] addition measured at 1 sec interval for 90 secs by calcium-5 dye based FLIPR assay relative to CP55,940; assay type: functional, cell-based
How it was run: (§1)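 CB2 antagonist mode in stable human CB2-CHO-RD-HGA16 cells. Cells were dye-loaded, then pretreated with compound for 15 min at 37 °C. CP55,940 was added at its EC80 at the 10 s point, and calcium fluorescence was recorded every 1 s over 90 s.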

Cannabinoid receptor 1 [2] = target: T2, Cannabinoid receptor 1 (Homo sapiens, UniProt P21554); test: Inverse agonist activity at human CB1 receptor expressed in HEK293 cell membranes assessed as suppression of [35S]GTPgammaS binding at 10 uM incubated for 60 mins by scintillation counting method; settings: hek293, 1 h
How it was run: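 Inverse agonism on human CB1-HEK293 membranes: compounds were incubated 60 min with 0.1 nM [35S]GTPγS and 30 µM GDP, with no CP55,940 present. Buffer was Tris/MgCl2/EGTA pH 7.4 with 0.5% BSA, at 30 °C. Binding was read by filtration and scintillation counting and normalized to basal (vehicle = 0%).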

Cannabinoid receptor 2 [3] = target: T1, Cannabinoid receptor 2; test: Antagonist activity at human CB2 receptor expressed in CHO cells co-expressing Galpha16 assessed as inhibition of EC80 CP55,940-induced calcium mobilization preincubated for 15 mins followed by […] addition measured at 1 sec interval for 90 secs by calcium-5 dye based FLIPR assay; assay type: functional, cell-based; how it was run: as §1
Cannabinoid receptor 2 [4] = target: T1, Cannabinoid receptor 2; test: Agonist activity at human CB2 receptor expressed in CHO cells co-expressing Galpha16 assessed as increase in calcium mobilization at 10 uM measured at 1 sec interval for 90 secs by calcium-5 dye based FLIPR assay relative to CP55,940; assay type: functional, cell-based
Cannabinoid receptor 1 [5] = target: T2, Cannabinoid receptor 1; test: Agonist activity at human CB1 receptor expressed in CHO-RD-HGA16 cells co-expressing Galpha16 assessed as suppression stimulation of calcium mobilization incubated for 45 mins by Calcium 5 dye based FLIPR assay relative to CP55,940; assay type: functional, cell-based
How it was run: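 CHO-RD-HGA16 cells stably expressing human CB1 (with Galpha16), plated overnight and loaded with Calcium 5 dye for 45 min at 37 °C. […] Compound was added by the FLIPR Tetra at the 10 s point as a single concentration, and fluorescence (485/525 nm) was read every 1 s for 90 s. RFU were expressed as % of CP55,940 Emax.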

Cannabinoid receptor 1 [6] = target: T3, Cannabinoid receptor 1 (Mus musculus, UniProt P47746); test: Allosteric modulator activity at CB1 receptor in mouse cerebellar membranes assessed as suppression of 100 nM CP55,940-induced [35S]GTPgammaS binding incubated for 60 mins by scintillation counting method; assay type: functional, cell membranes, Cerebellum, Membrane
Cannabinoid receptor 1 [7] = target: T2, Cannabinoid receptor 1; test: Allosteric modulator activity at human CB1 receptor expressed in CHO-RD-HGA16 cells co-expressing Galpha16 assessed as suppression of 100 nM CP55,940-induced calcium mobilization pre-incubated for 15 mins by Calcium 5 dye based FLIPR assay; assay type: functional, cell-based
Cannabinoid receptor 1 [8] = target: T2, Cannabinoid receptor 1; test: Allosteric modulator activity at human CB1 receptor expressed in HEK293 cell membranes assessed as suppression of 100 nM CP55,940-induced [35S]GTPgammaS binding incubated for 60 mins by scintillation counting method; assay type: functional
Cannabinoid receptor 1 [9] = target: T2, Cannabinoid receptor 1; test: Displacement of [3H]CP55,940 from human CB1 receptor
[10] = Half life in rat liver microsomes; assay type: ADME, Microsome
How it was run: (§2)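 Rat liver microsomes (0.5 mg/mL protein) in 100 mM potassium phosphate pH 7.4 at 37 °C with 1 mM NADPH. Samples were taken at 0, 5, 15, 30 and 45 min, quenched with cold acetonitrile containing internal standards, and analysed by LC/MS/MS. Half-life and clearance were calculated; two independent experiments in duplicate.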

Cannabinoid receptor 1 [11] = target: T3, Cannabinoid receptor 1; test: Allosteric modulator activity at CB1 receptor in mouse cerebellar membranes assessed as suppression of 1 uM CP55,940-induced [35S]GTPgammaS binding incubated for 60 mins by scintillation counting method; assay type: functional, cell membranes, Cerebellum, Membrane
[12] = Kinetic solubility in phosphate buffer at 400 uM incubated for 2 hrs by LC-MS/MS analysis; assay type: physicochemical; settings: read-out: Kinetic_solubility
How it was run: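 A 20 mM DMSO stock was diluted into phosphate buffer to a targeted 400 µM and vortexed 2 h at room temperature. Three independent experiments in duplicate.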

[13] = Apparent permeability from apical to basolateral side in MDCK-MDR1 cells incubated up to 90 mins by LC-MS/MS analysis; assay type: ADME, cell-based, Canis lupus familiaris; settings: dog
How it was run: (§3)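 MDCK-MDR1 cells were grown 3 days on Transwell supports and preincubated 30 min at 37 °C in HBSS with 10 mM HEPES and 0.25% BSA, pH 7.4, with TEER checked. Test article (10 µM) was added to the apical (A-to-B) or basolateral (B-to-A) donor side at 37 °C with light agitation. Receiver samples were taken at 30, 60 and 90 min for LC-MS/MS. Papp = (dQ/dt)/(A·Ci·60).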

[14] = Clearance in rat liver microsomes in presence of NADPH incubated up to 45 mins by LC-MS/MS analysis; assay type: ADME, Microsome; settings: liver microsomes, read-out: CLH; how it was run: as §2
[15] = Half life in rat liver microsomes in presence of NADPH by LC-MS/MS analysis; assay type: ADME, Microsome; settings: liver microsomes; how it was run: as §2
Cannabinoid receptor 1 [16] = target: T3, Cannabinoid receptor 1; test: Allosteric antagonist activity at mouse CB1 receptor by GTPgammaS assay; assay type: functional
How it was run: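 Cerebellar membranes from male ICR mice (6-8 weeks), preincubated 10 min with adenosine deaminase (3 units/ml) in Tris/MgCl2/EGTA buffer, pH 7.4. Membranes (10 µg) pre-equilibrated 30 min with modulator, CP55,940 (100 nM; some also at 1 µM), 30 µM GDP and 0.5% BSA, then 0.1 nM [35S]GTPγS for 60 min at 30 °C.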

[17] = Apparent permeability from basolateral to apical side in MDCK-MDR1 cells incubated up to 90 mins by LC-MS/MS analysis; assay type: ADME, cell-based, Canis lupus familiaris; settings: dog; how it was run: as §3

T1 sequence (P34972 whole entry): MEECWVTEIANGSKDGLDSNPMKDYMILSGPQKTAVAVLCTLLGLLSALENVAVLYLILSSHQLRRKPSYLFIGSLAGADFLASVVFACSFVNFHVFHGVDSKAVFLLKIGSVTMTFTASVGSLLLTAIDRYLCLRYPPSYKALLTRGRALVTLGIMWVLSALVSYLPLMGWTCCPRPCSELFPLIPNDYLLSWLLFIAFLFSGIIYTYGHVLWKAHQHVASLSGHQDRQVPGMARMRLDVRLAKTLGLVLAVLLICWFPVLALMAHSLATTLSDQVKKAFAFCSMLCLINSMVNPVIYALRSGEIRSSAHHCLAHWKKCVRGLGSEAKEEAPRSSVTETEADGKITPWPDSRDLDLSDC
T3 sequence (P47746 whole entry): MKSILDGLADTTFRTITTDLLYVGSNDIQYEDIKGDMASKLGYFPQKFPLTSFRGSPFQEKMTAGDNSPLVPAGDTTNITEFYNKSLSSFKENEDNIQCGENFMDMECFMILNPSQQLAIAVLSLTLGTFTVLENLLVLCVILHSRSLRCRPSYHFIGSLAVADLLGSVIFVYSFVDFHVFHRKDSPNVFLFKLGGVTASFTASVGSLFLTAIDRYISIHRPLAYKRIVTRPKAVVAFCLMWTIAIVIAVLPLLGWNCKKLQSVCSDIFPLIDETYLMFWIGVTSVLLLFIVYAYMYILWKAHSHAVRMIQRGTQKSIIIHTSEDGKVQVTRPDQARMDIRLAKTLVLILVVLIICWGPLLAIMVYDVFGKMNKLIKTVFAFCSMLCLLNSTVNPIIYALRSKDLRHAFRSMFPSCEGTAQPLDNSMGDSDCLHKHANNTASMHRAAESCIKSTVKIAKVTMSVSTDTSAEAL
T2 sequence (P21554 whole entry): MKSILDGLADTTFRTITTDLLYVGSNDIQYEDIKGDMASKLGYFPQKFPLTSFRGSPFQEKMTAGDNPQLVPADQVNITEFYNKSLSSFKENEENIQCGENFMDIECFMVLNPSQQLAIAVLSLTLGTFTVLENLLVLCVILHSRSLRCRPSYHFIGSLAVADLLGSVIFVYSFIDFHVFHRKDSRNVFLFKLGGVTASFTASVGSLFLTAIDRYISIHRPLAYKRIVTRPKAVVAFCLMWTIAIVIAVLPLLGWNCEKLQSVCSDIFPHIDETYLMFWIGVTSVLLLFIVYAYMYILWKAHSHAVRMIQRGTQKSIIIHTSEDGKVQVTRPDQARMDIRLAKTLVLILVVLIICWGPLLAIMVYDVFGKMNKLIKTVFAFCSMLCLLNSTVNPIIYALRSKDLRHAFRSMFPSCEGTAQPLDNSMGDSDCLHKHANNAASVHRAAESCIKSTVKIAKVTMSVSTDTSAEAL

Row | Emax (Cannabinoid receptor 2 [4]) [%] | SMILES | inhibition (Cannabinoid receptor 2 [1]) [%] | inhibition (INH) (Cannabinoid receptor 1 [2]) | IC50 (Cannabinoid receptor 2 [3]) [µM] | further results
1 | < 10 | CC(=O)c1cccc(-c2ccc(NC(=O)Nc3ccc(Cl)cc3)s2)c1 | < 50 | Active | > 10 | –
2 | < 10 | O=C(Nc1ccc(Cl)cc1)N[C@H]1C[C@H]1c1ccccc1 (relative stereo) | < 50 | Active | > 10 | Emax (Cannabinoid receptor 1 [5]): < 30%
3 | < 10 | O=C(Nc1ccc(Cl)cc1)Nc1ccc(-c2cccc(Cl)c2)s1 | < 50 | Active | > 10 | –
4 | < 10 | O=C(Nc1ccc(Cl)cc1)Nc1ccc(-c2ccc(Cl)cc2)s1 | < 50 | Active | > 10 | –
5 | < 10 | COc1ccccc1-c1ccc(NC(=O)Nc2ccc(Cl)cc2)s1 | < 50 | Active | > 10 | –
6 | < 10 | O=C(Nc1ccc(Cl)cc1)Nc1ccc(-c2cccnc2)s1 | < 50 | Active | > 10 | –
7 | < 10 | CS(=O)(=O)c1cccc(-c2ccc(NC(=O)Nc3ccc(Cl)cc3)s2)c1 | < 50 | Active | > 10 | –
8 | < 10 | O=C(Nc1ccc(Cl)cc1)Nc1ccc(-c2ccc(Cl)c(Cl)c2)s1 | < 50 | Active | > 10 | –
9 | < 10 | COc1ccc(-c2cccc(N3CCCC3)n2)cc1NC(=O)Nc1ccc(Cl)cc1 | < 50 | Active | > 10 | –
10 | < 10 | O=C(Nc1ccc(Cl)cc1)Nc1ccc(-c2cccc(F)c2)s1 | < 50 | Active | > 10 | –
11 | < 10 | Cc1cccc(-c2ccc(NC(=O)Nc3ccc(Cl)cc3)s2)c1 | < 50 | Active | > 10 | –
12 | < 10 | O=C(Nc1ccc(Cl)cc1)N[C@H]1C[C@@H]1c1ccccc1 (relative stereo) | < 50 | Active | > 10 | Emax (Cannabinoid receptor 1 [5]): < 30%
13 | < 10 | O=C(Nc1ccc(Cl)cc1)Nc1csc(-c2ccccc2)c1 | < 50 | Active | > 10 | –
14 | < 10 | O=C(Nc1ccc(Cl)cc1)Nc1ncc(-c2ccccc2)s1 | < 50 | Active | > 10 | –
15 | < 10 | O=C(Nc1ccc(Cl)cc1)Nc1ccc(-c2ccc(F)cc2)s1 | < 50 | Active | > 10 | –

The remaining lines, values behind:

Row | SMILES | Emax (Cannabinoid receptor 2 [4]) [%] | inhibition (Cannabinoid receptor 2 [1]) [%] | inhibition (INH) (Cannabinoid receptor 1 [2]) | IC50 (Cannabinoid receptor 2 [3]) [µM] | further results
16 | O=C(Nc1ccc(Cl)cc1)Nc1cc(-c2ccccc2)ccn1 | < 10 | < 50 | Active | > 10 | IC50 (Cannabinoid receptor 1 [6]): > 10 µM; IC50 (Cannabinoid receptor 1 [7]): 0.156 µM; IC50 (Cannabinoid receptor 1 [8]): > 10 µM
17 | O=C(Nc1ccc(Cl)cc1)N[C@@H]1CCCN(c2ccccc2)C1 | < 10 | < 50 | Active | > 10 | IC50 (Cannabinoid receptor 1 [7]): 3.88 µM; IC50 (Cannabinoid receptor 1 [8]): > 10 µM
18 | O=C(Nc1ccc(Cl)cc1)Nc1cccc(-c2ccccc2)n1 | < 10 | < 50 | Active | > 10 | IC50 (Cannabinoid receptor 1 [7]): 3.53 µM; IC50 (Cannabinoid receptor 1 [8]): > 10 µM
19 | O=C(Nc1ccc(Cl)cc1)Nc1cccc(-c2ccc[nH]2)c1 | – | – | – | – | Kd (Cannabinoid receptor 1 [9]): 0.0014 µM
20 | COc1ccc(-c2ccc(NC(=O)Nc3ccc(Cl)cc3)s2)cc1 | < 10 | < 50 | Active | > 10 | –
21 | O=C(Nc1ccc(Cl)cc1)Nc1ccc(-c2ccc(F)cc2F)s1 | < 10 | < 50 | Active | > 10 | –
22 | O=C(Nc1ccc(Cl)cc1)Nc1ccnc(-c2ccccc2)c1 | < 10 | < 50 | Active | > 10 | IC50 (Cannabinoid receptor 1 [7]): 0.233 µM; IC50 (Cannabinoid receptor 1 [8]): 2.77 µM
23 | O=C(Nc1ccc(Cl)cc1)Nc1ccc(-c2cc(Cl)cc(Cl)c2)s1 | < 10 | < 50 | Active | > 10 | –
24 | COc1cccc(-c2ccc(NC(=O)Nc3ccc(Cl)cc3)s2)c1 | < 10 | < 50 | Active | > 10 | –
25 | O=C(Nc1ccc(Cl)cc1)Nc1cccc(-c2cccc(N3CCCC3)n2)c1 | – | < 50 | Active | > 10 | t1/2 ([10]; microsomes): 13 min; IC50 (Cannabinoid receptor 1 [6]): 0.288 µM; pIC50 (Cannabinoid receptor 1 [11]): 6.91; solubility kinetic at 2 h, 400 µM [12]: < 0.5 µM; Papp [13]: 2.6 ×10⁻⁶ cm/s; microsomal CLint at […] [14]: 114 µL/min/mg; half-life [15]: 13.4 min; Emax (Cannabinoid receptor 1 [5]): < 30%; IC50 (Cannabinoid receptor 1 [16]): 0.115 µM; Papp [17]: 2.2 ×10⁻⁶ cm/s
26 | O=C(Nc1ccc(Cl)cc1)Nc1cccc(-c2ccc(F)cc2)c1 | – | – | – | – | half-life ([10]; liver microsomes): > 300 min
27 | O=C(Nc1ccc(Cl)cc1)Nc1ccc(-c2ccncc2)s1 | < 10 | < 50 | Active | > 10 | IC50 (Cannabinoid receptor 1 [8]): 0.263 µM
28 | CN(C)c1cccc(-c2ccc(NC(=O)Nc3ccc(Cl)cc3)s2)c1 | < 10 | < 50 | Active | > 10 | IC50 (Cannabinoid receptor 1 [11]): 2.57 µM
29 | O=C(Nc1ccc(Cl)cc1)Nc1cncc(-c2ccccc2)c1 | < 10 | < 50 | Active | > 10 | IC50 (Cannabinoid receptor 1 [7]): 0.292 µM; IC50 (Cannabinoid receptor 1 [8]): > 10 µM
30 | O=C(Nc1ccc(Cl)cc1)Nc1ccc(-c2ccccc2Cl)s1 | < 10 | < 50 | Active | > 10 | –
31 | O=C(Nc1ccc(Cl)cc1)Nc1cc(-c2ccccc2)cs1 | < 10 | < 50 | Active | > 10 | IC50 (Cannabinoid receptor 1 [6]): 0.776 µM
32 | COC(=O)c1cccc(-c2ccc(NC(=O)Nc3ccc(Cl)cc3)s2)c1 | < 10 | < 50 | Active | > 10 | IC50 (Cannabinoid receptor 1 [8]): 2.35 µM
